Reference: ChEMBL document CHEMBL1135816, “6-Aryl-1,4-dihydro-benzo[d][1,3]oxazin- 2-ones: a novel class of potent, selective, and orally active nonsteroidal progesterone receptor antagonists” (J Med Chem, 2002)

Experiments:
[1] = Half life in female rats for a dose of 1 mg/kg administered intravenously.; assay type: ADME, organism-based; set-up: dose 1 mg/kg, route intravenous; settings: rat, in vivo, iv
[2] = Area under the curve (AUC) for the compound in female rats for a dose of 1 mg/kg administered intravenously.; assay type: ADME, organism-based; set-up: dose 1 mg/kg, route intravenous; settings: rat, in vivo, iv
[3] = Plasma clearance (Cl) for the compound in female rats for a dose of 1 mg/kg administered intravenously; assay type: ADME, organism-based; set-up: dose 1 mg/kg, route intravenous; settings: rat, iv, read-out: Clp (converted)
[4] = biological target: T1, Progesterone receptor (Rattus norvegicus) (UniProt Q63449); test: inhibitory activity against progesterone receptor (PR) in ovariectomized mature female rat complement C3 model; assay type: functional
T1 sequence (whole entry): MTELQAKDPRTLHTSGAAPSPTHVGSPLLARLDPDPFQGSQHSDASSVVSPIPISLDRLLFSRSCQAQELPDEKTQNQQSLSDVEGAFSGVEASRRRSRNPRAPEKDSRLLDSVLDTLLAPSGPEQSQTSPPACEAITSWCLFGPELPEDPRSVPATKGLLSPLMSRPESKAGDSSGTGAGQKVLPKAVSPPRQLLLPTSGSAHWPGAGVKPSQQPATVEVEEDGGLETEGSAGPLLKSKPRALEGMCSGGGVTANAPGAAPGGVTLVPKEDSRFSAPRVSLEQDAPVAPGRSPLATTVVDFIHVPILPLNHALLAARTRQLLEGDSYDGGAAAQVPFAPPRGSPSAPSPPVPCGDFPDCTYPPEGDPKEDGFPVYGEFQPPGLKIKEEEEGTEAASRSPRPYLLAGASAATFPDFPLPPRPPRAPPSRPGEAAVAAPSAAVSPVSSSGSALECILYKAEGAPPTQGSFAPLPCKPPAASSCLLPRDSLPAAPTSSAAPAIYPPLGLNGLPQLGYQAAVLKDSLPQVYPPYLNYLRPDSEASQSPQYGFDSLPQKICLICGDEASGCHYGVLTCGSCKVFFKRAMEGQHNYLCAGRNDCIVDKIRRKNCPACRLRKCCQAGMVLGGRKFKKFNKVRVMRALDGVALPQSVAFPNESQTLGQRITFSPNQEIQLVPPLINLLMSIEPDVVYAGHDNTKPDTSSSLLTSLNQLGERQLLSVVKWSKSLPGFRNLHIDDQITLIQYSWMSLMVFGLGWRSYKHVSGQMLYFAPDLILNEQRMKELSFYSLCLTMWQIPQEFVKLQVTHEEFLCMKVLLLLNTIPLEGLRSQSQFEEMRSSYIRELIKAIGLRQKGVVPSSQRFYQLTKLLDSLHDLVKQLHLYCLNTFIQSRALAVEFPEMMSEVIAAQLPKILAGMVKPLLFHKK
Outline: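 Adult ovariectomized rats given oral doses; read-out is reversal of progestin down-regulation of estrogen-induced complement C3 synthesis in uterine epithelium. ED50 averaged from at least duplicate determinations.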

| half-life [1] [min] | AUC [2] [ng·h/mL] | clearance [3] [mL/min/kg] | Compound | ED50 [4] [mg/kg] |
| --- | --- | --- | --- | --- |
| 462 | 3690 | 3.67 | CC1(C)OC(=O)Nc2ccc(-c3cc(F)cc(C#N)c3)cc21 | 1 |
| – | – | – | CC1(C)OC(=O)Nc2ccc(-c3ccc(F)c(Cl)c3)cc21 | 2.5 |
